Source: paper PMC5460915 (Molecular pharmaceutics, 2015)

Tests used:
[1] = molecular target: NTR1 (NTR1-positive HT-29 cells) (Homo sapiens, UniProt P30989); assay: In vitro competitive cell binding assay against 125I-NT; conditions: as supported by the similar IC50 values
[2] = test system: NTR1-expressing HT-29 tumor; assay: Immunohistochemistry and fluorescence microscopy of HT-29 tumor sections; assay type: in vivo, mice bearing human HT-29 xenograft
Summary of the method: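 Dye-conjugated test compound given i.v. to HT-29 xenograft mice, with or without a blocking dose of NT peptide. Tumors taken 4 h p.i., […], cut at 6 μm (cryostat, −25 °C) and fixed in ice-cold acetone for 15 min. Peroxidase quenched with 3% H2O2 in methanol, then blocked with 10% horse serum for 1 h at RT. Anti-CD31 with labelled secondary (1:200), DAPI 2 μg/mL for 20 min at 37 °C. Confocal imaging, 40× objective.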

[3] = In vitro stability in PBS; assay type: physicochemical; conditions: PBS (1×), 37 MBq/mL, radio-HPLC
Summary of the method: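 64Cu-labelled test compound HPLC-purified, solvent evaporated and taken up in 1× PBS at 37 MBq/mL. Radiochemical purity by radio-HPLC at 30 min, 2 h and 6 h of incubation.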

[4] = test system: NTR1-positive HT-29 tumor; assay: Small animal PET imaging in HT-29 xenograft mice; assay type: in vivo, human HT-29 xenograft in male athymic mice (BALB/c nu/nu)
Summary of the method: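 Xenografts were HT-29 cells, 1 × 10^6 per 0.1 mL s.c. in the shoulder, tumors ≥3 mm. Radioligand labelled with 64CuCl2 in NH4OAc pH 5.5 at 37 °C for 60 min, HPLC-purified, in PBS (about 10.2 GBq/μmol). About 3.7 MBq via tail vein, n = 3/group; blocking group co-given 100 μg unlabelled NT. PET at 1 and 4 h p.i. ROI counts/g/min (1 g/mL density assumed) divided by injected dose gave %ID/g.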

[5] = Biodistribution in nude mice bearing HT-29 tumor; assay type: in vivo, nude mice bearing HT-29 xenograft; conditions: for tissue uptake at 4 h: male, athymic nude BALB/c nu/nu, mouse, total radioactivity
Summary of the method: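 HT-29 cells (McCoy's 5A, 10% FBS, 37 °C, 5% CO2; trypsin-EDTA at 80% confluence) at 1 × 10^6 per 0.1 mL s.c. in the shoulder of 4–6-wk male BALB/c nu/nu mice, used at ≥3 mm tumor diameter. 3.7 MBq 64Cu-labelled test compound (HPLC-purified, in PBS) given. Mice killed under inhalation anesthesia 4 h p.i.; tissues weighed and gamma-counted. Group mean %ID/g ± SD.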

[6] = test system: NTR1-positive HT-29 tumor; assay: In vivo near-infrared fluorescence imaging; design: species or system mice bearing human HT-29 xenograft; conditions: 1.5 nmol i.v., 1 and 4 h p.i., Cy5.5 filter set
[7] = test system: NTR1-positive HT-29 tumor; assay: Ex vivo near-infrared fluorescence imaging of tumors and organs; assay type: in vivo, mice bearing human HT-29 xenograft

Sequence of NTR1 (NTR1-positive HT-29 cells) (P30989 whole entry): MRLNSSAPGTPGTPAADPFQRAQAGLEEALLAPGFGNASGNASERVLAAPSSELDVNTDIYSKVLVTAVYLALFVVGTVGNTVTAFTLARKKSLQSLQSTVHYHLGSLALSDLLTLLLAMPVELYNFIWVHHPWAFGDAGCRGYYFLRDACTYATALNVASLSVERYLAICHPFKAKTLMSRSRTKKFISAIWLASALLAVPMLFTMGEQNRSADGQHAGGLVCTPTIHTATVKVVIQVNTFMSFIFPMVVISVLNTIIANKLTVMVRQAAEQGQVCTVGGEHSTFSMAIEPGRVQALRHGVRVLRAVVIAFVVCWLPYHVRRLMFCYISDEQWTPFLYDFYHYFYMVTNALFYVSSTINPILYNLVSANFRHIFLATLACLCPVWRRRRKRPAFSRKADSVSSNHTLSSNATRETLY

SMILES	binding affinity compared between DOTA-NT-Cy5.5 and NT (in words) [1]	fluorescent signal in tumors of blocking animals (in words) ([2]; 4 h p.i., with blocking dose of NT peptide vs without)	specific binding in HT-29 tumor (in words) ([2]; FL microscope, coinjected Cys-NT peptide)	radiochemical purity ([3]; 30 min after incubation)	radiochemical purity ([3]; 2 h after incubation)	radiochemical purity ([3]; 6 h after incubation)	tumor uptake ([4]; PET ROI, HT-29 xenograft, 1 h p.i., ~3.7 MBq tail vein, n = 3/group, mean ± SD)	inhibition of tumor uptake by nonradioactive Cys-NT (in words) ([4]; blocking experiment, P < 0.05, all time points (Figures 3 and 5: PET and fluorescence))	uptake in normal organs, blocked vs unblocked (in words) ([4]; liver, kidneys, muscle, with vs without 100 μg unlabeled NT)	tumor-to-muscle ratio ([5]; 4 h p.i., based on biodistribution, HT-29 xenograft, mean ± SD)	tumor uptake relative to liver, PET and biodistribution (in words) ([5]; HT-29 tumor vs liver, PET imaging and biodistribution)	muscle, lung, and heart uptake (in words) ([5]; biodistribution, 4 h p.i., 3.7 MBq)	tissue uptake at 4 h ([5]; kidney, 3.7 MBq)	tissue uptake at 4 h ([5]; liver, 3.7 MBq)	tumor fluorescence signal in vivo (in words) [6]	tumor uptake relative to liver, optical imaging (in words) ([7]; HT-29 tumor vs liver, optical imaging)	tumor to muscle contrast (in words) ([7]; PET and ex vivo fluorescence, 4 h p.i.)	organs with high probe uptake (in words) ([7]; ex vivo fluorescence, 1.5 nmol i.v., 4 h p.i.)
CC[C@H](C)[C@H](NC(=O)[C@H](Cc1ccc(O)cc1)NC(=O)[C@@H]1CCCN1C(=O)[C@H](CCCNC(=N)N)NC(=O)[C@H](CCCNC(=N)N)NC(=O)[C@@H]1CCCN1C(=O)[C@H](CCCCN)NC(=O)[C@H](CSC1CC(=O)N(CCNC(=O)CCCCC[N+]2=C(C=CC=CC=C3N(CC)c4ccc5c(S(=O)(=O)O)cc(S(=O)(=O)[O-])cc5c4C3(C)C)C(C)(C)c3c2ccc2c(S(=O)(=O)O)cc(S(=O)(=O)O)cc32)C1=O)NC(=O)CN1CCN(CC(=O)O)CCN(CC(=O)O)CCN(CC(=O)O)CC1)C(=O)N[C@@H](CC(C)C)C(=O)O (stereo partly drawn) [DOTA-NT-Cy5.5]	not significantly different	very weak fluorescent signals	tumor localization was clearly inhibited by coinjected Cys-NT peptide	–	–	–	–	–	–	–	–	–	–	–	–	–	–	–
CC[C@H](C)[C@H](NC(=O)[C@H](Cc1ccc(O)cc1)NC(=O)[C@@H]1CCCN1C(=O)[C@H](CCCNC(=N)N)NC(=O)[C@H](CCCNC(=N)N)NC(=O)[C@@H]1CCCN1C(=O)[C@H](CCCCN)NC(=O)[C@H](CSC1CC(=O)N(CCNC(=O)CCCCC[N+]2=C(C=CC=CC=C3N(CC)c4ccc5c(S(=O)(=O)O)cc(S(=O)(=O)[O-])cc5c4C3(C)C)C(C)(C)c3c2ccc2c(S(=O)(=O)O)cc(S(=O)(=O)O)cc32)C1=O)NC(=O)CN1CCN(CC(=O)O)CCN(CC(=O)O)CCN(CC(=O)O)CC1)C(=O)N[C@@H](CC(C)C)C(=O)O (stereo partly drawn) [^64Cu-DOTA-NT-Cy5.5, metal not drawn]	–	–	–	greater than 98.9%	> 96.9%	> 90.8%	1.91 ± 0.22 %ID/g	nonradioactive Cys-NT peptide significantly (P < 0.05) inhibited the tumor uptake	no significant difference in most of the normal organs	17.44 ± 3.25	HT-29 tumor has lower uptake than liver	The muscle, lung, and heart had relatively low uptake	14.2 ± 1.33 %ID/g	4.63 ± 0.74 %ID/g	the HT-29 tumor lit up at all the time points examined	higher tumor uptake than liver	both PET and fluorescence gave good tumor to muscle contrast	The tumor, liver, and kidneys are three motifs that showed high probe uptake
